Reference: ChEMBL document CHEMBL1138050, “Furan-2-ylmethylene thiazolidinediones as novel, potent, and selective inhibitors of phosphoinositide 3-kinase gamma” (J Med Chem, 2006)

Assays:
THP-1 [1] = assay: Inhibition of CSF-1-induced PKB/Akt phosphorylation in THP1 cells; details: Homo sapiens
[2] = target: Protein kinase C eta type (Homo sapiens) (UniProt P24723); assay: Residual activity at human PKCeta at 10 uM in presence of 10 uM ATP relative to control
How it was run: (§1)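 Single-concentration counter-screen across a panel of 80 Ser/Thr and Tyr protein kinases. Compound was tested at 10 µM with ATP at 10 µM. Activity remaining in each kinase is expressed relative to control.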

THP-1 [3] = assay: Inhibition of MCP1-induced PKB/Akt phosphorylation in THP1 cells; assay type: functional, cell-based; details: Homo sapiens
How it was run: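 THP-1 monocytes starved 3 h in serum-free medium and pretreated with inhibitor or DMSO (15 min in methods; 20 min in figure legend). Stimulated with 100 nM MCP-1/CCL2 for 30 s, or with 50 ng/mL CSF-1 for 5 min. Phospho-Ser-473 and total Akt detected by Western blot and quantified.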

[4] = target: Cyclin-dependent kinase 1/cyclin B1 (Homo sapiens) (UniProt P06493+P14635); assay: Residual activity at human CDK1/CyclinB at 10 uM in presence of 10 uM ATP relative to control; assay type: protein-complex assay
Sequence of Cyclin-dependent kinase 1/cyclin B1 (Homo sapiens) (P06493 whole entry, looked up): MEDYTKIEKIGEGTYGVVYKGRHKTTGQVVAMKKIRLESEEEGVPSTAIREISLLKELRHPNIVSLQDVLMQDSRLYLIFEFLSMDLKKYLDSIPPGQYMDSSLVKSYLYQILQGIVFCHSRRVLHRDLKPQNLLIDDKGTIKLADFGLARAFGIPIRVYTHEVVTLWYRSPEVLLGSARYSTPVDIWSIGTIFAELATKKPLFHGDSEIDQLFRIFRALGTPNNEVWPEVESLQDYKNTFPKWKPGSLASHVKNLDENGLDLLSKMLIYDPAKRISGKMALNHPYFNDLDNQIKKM
Sequence of Cyclin-dependent kinase 1/cyclin B1 (Homo sapiens) (P14635 whole entry, looked up): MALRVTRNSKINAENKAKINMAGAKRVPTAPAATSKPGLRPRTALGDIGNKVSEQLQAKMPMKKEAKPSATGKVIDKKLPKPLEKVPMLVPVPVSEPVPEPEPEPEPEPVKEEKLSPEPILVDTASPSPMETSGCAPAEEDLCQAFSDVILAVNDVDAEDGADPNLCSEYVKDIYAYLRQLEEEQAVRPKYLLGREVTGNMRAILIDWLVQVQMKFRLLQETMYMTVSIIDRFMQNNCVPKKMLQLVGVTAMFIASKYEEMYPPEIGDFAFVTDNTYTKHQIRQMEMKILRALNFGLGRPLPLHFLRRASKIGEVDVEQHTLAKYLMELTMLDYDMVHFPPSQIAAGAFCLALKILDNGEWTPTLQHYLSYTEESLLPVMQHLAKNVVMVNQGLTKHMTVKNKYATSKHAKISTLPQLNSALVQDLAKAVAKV
How it was run: (§2)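 Panel of Ser/Thr and Tyr protein kinases, each tested with 10 µM compound in the presence of 10 µM ATP; activity expressed relative to control.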

[5] = Cmax in rat at 10 mg/kg, po; assay type: ADME, organism-based; set-up: dose 10 mg/kg, route oral; details: in vivo
How it was run: (§3)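 Rats given a single 10 mg/kg dose, intravenously or orally. The compound was given as its potassium salt, prepared with KOH in THF/water, for the in vivo work.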

[6] = target: Serine/threonine-protein kinase D1 (Homo sapiens) (UniProt Q15139); assay: Residual activity at human PKCmu at 10 uM in presence of 10 uM ATP relative to control
How it was run: as §1

[7] = target: CDK3/cyclin E (Homo sapiens) (UniProt P24864+O96020+Q00526); assay: Residual activity at human CDK3/CyclinE at 10 uM in presence of 10 uM ATP relative to control; assay type: protein-complex assay
How it was run: as §2

[8] = target: Protein kinase C beta type (Homo sapiens) (UniProt P05771); assay: Residual activity at human PKCbeta2 at 10 uM in presence of 10 uM ATP relative to control
How it was run: as §1

[9] = AUC in rat at 10 mg/kg, iv; assay type: ADME, organism-based; set-up: dose 10 mg/kg, route intravenous; details: plasma
How it was run: as §3

[10] = target: Dual specificity mitogen-activated protein kinase kinase 7 (Homo sapiens, UniProt O14733); assay: Inhibition of human MKK7beta
Sequence of Dual specificity mitogen-activated protein kinase kinase 7 (O14733 whole entry): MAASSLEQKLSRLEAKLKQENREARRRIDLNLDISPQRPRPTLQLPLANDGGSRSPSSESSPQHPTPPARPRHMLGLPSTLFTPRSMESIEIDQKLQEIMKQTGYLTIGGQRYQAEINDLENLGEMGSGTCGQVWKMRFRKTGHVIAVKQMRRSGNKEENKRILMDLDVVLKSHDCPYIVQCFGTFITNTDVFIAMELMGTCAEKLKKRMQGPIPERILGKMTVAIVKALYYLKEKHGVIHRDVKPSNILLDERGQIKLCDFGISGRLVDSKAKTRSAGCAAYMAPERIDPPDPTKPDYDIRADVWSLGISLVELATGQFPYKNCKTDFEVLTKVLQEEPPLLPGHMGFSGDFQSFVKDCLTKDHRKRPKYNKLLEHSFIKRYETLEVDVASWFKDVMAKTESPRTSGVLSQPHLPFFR

[11] = target: Tyrosine-protein kinase CSK (Homo sapiens) (UniProt P41240); assay: Residual activity at human CSK at 10 uM in presence of 10 uM ATP relative to control
How it was run: as §2

[12] = target: Mitogen-activated protein kinase 1 (Homo sapiens) (UniProt P28482); assay: Residual activity at human MAPK1 at 10 uM in presence of 10 uM ATP relative to control
Sequence of Mitogen-activated protein kinase 1 (Homo sapiens) (P28482 whole entry): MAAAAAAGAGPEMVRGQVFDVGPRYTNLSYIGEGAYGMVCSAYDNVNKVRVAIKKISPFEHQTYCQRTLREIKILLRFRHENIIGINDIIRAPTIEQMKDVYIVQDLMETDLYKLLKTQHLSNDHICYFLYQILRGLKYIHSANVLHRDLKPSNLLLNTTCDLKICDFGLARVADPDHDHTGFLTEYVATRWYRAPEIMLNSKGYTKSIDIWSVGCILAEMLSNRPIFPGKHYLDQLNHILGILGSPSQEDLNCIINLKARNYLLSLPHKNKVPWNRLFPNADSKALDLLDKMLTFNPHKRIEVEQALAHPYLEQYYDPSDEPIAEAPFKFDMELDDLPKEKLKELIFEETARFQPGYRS
How it was run: as §1

[13] = target: Ribosomal protein S6 kinase alpha-5 (Homo sapiens) (UniProt O75582); assay: Residual activity at human MSK1 at 10 uM in presence of 10 uM ATP relative to control
How it was run: as §1

[14] = Half life in rat at 10 mg/kg, po; assay type: ADME, organism-based; set-up: dose 10 mg/kg, route oral; details: in vivo
How it was run: as §3

[15] = Metabolism in human microsome after 1 hr; assay type: ADME; details: microsomes, read-out: Activity
[16] = target: Mitogen-activated protein kinase 13 (Homo sapiens) (UniProt O15264); assay: Residual activity at human SAPK4 at 10 uM in presence of 10 uM ATP relative to control
How it was run: as §1

[17] = target: Cyclin-dependent kinase 5/CDK5 activator 1 (Homo sapiens) (UniProt Q00535+Q15078); assay: Residual activity at human CDK5/p35 at 10 uM in presence of 10 uM ATP relative to control; assay type: protein-complex assay
How it was run: as §2

[18] = target: Ribosomal protein S6 kinase alpha-1 (Homo sapiens) (UniProt Q15418); assay: Residual activity at human Rsk1 at 10 uM in presence of 10 uM ATP relative to control
Sequence of Ribosomal protein S6 kinase alpha-1 (Homo sapiens) (Q15418 whole entry): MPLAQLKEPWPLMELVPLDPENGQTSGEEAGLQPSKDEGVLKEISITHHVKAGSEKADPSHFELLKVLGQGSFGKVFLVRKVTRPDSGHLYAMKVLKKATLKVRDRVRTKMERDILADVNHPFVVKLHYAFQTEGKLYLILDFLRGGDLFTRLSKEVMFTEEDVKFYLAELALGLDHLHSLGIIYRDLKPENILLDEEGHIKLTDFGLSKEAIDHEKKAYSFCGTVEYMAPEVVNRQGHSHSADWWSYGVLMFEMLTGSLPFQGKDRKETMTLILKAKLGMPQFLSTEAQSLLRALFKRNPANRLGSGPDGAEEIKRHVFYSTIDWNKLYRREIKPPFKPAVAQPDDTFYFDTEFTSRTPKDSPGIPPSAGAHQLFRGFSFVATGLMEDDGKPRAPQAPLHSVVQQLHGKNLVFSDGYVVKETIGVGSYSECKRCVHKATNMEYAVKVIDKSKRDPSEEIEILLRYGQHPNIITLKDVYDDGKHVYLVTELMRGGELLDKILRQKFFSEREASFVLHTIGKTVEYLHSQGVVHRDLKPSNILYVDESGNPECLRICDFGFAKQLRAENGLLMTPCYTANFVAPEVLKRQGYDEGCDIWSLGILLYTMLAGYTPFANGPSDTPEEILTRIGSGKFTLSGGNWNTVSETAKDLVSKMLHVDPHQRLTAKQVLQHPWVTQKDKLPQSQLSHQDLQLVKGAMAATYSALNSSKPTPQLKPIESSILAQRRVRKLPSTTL
How it was run: as §1

[19] = target: Ca2+/calmodulin-dependent protein kinase II (CaM kinase II) (Rattus norvegicus) (UniProt P11275+P08413+P15791+P11730); assay: Residual activity at rat CaMK2 at 10 uM in presence of 10 uM ATP relative to control; assay type: protein assay
[20] = target: Mitogen-activated protein kinase 14 (Homo sapiens) (UniProt Q16539); assay: Residual activity at human SAPK2a at 10 uM in presence of 10 uM ATP relative to control
Sequence of Mitogen-activated protein kinase 14 (Homo sapiens) (Q16539 whole entry): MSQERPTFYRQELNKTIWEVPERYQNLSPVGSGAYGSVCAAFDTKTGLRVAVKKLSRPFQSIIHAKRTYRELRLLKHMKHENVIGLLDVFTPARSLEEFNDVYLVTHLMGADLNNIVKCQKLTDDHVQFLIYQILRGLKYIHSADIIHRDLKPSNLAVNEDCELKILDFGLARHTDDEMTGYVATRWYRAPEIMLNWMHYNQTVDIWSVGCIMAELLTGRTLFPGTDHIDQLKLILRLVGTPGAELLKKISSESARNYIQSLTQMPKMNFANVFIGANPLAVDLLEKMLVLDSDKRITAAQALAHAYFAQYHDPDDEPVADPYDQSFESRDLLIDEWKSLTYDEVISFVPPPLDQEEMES
How it was run: as §1

[21] = target: Cytoplasmic tyrosine-protein kinase BMX (Homo sapiens) (UniProt P51813); assay: Residual activity at human Bmx at 10 uM in presence of 10 uM ATP relative to control
How it was run: as §2

[22] = target: Serine/threonine-protein kinase Chk1 (Homo sapiens) (UniProt O14757); assay: Residual activity at human Chk1 at 10 uM in presence of 10 uM ATP relative to control
How it was run: as §2

[23] = target: Ribosomal protein S6 kinase alpha-2 (Homo sapiens) (UniProt Q15349); assay: Residual activity at human Rsk2 at 10 uM in presence of 10 uM ATP relative to control
How it was run: as §1

Mus musculus = assay: Reduction of neutrophil recruitment in mouse at 10 mg/kg, po; assay type: functional; set-up: scale not given: the % may be the effect or the level left
How it was run: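 Thioglycollate-induced peritonitis in mice. Compound given orally at 10 mg/kg; peritoneal neutrophil recruitment measured 4 h after thioglycollate injection, reported as percent reduction.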

[24] = target: Tyrosine-protein kinase Fes/Fps (Homo sapiens) (UniProt P07332); assay: Residual activity at human Fes at 10 uM in presence of 10 uM ATP relative to control
Sequence of Tyrosine-protein kinase Fes/Fps (Homo sapiens) (P07332 whole entry): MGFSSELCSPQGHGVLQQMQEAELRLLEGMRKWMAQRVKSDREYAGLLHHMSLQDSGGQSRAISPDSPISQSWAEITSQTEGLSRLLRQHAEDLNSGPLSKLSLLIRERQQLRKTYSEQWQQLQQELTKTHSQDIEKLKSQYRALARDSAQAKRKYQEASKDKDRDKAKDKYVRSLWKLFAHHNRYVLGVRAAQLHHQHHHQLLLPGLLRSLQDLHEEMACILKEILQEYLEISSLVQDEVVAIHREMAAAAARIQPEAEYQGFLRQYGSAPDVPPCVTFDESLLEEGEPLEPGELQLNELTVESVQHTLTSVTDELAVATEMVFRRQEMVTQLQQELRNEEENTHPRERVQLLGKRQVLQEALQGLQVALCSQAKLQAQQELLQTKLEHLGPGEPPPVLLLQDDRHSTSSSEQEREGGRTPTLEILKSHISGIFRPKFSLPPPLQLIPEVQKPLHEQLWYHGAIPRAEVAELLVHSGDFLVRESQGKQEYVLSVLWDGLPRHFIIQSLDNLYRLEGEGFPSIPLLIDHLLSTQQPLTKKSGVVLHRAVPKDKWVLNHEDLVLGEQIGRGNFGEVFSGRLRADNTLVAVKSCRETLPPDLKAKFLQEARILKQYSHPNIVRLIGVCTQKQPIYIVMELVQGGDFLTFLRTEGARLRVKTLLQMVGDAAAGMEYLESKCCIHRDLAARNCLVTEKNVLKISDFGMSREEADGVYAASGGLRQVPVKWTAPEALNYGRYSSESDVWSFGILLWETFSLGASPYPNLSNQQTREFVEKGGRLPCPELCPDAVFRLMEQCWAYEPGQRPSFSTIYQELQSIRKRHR
How it was run: as §2

[25] = target: Ribosomal protein S6 kinase beta-1 (Homo sapiens) (UniProt P23443); assay: Residual activity at human p70S6K at 10 uM in presence of 10 uM ATP relative to control
Sequence of Ribosomal protein S6 kinase beta-1 (Homo sapiens) (P23443 whole entry, looked up): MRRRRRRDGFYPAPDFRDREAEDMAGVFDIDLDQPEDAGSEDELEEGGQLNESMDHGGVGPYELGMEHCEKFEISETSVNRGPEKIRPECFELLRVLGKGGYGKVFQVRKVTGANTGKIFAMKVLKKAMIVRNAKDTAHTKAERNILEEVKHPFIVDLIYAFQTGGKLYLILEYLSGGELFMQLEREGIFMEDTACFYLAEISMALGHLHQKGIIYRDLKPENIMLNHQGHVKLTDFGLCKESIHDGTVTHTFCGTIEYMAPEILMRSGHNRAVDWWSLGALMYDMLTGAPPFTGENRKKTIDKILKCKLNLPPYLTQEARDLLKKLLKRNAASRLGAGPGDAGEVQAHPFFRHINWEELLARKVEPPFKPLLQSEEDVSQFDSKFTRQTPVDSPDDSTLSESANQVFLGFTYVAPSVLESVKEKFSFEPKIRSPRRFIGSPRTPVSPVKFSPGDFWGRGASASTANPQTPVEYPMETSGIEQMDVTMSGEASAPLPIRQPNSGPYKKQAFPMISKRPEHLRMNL
How it was run: as §1

[26] = Metabolism in rat microsome after 1 hr; assay type: ADME; details: microsomes, read-out: Activity
[27] = target: cAMP-dependent protein kinase (PKA) (Homo sapiens) (UniProt P22694+P17612+P22612); assay: Residual activity at human PKA at 10 uM in presence of 10 uM ATP relative to control; assay type: protein assay
How it was run: as §1

[28] = target: Cyclin-dependent kinase 7/ cyclin H (Homo sapiens) (UniProt P51946+P50613); assay: Residual activity at human CDK7/CyclinH/MAT1 at 10 uM in presence of 10 uM ATP relative to control; assay type: protein-complex assay
How it was run: as §2

Rattus norvegicus = species on record: Rattus norvegicus; assay: Residual activity at rat AMPK at 10 uM in presence of 10 uM ATP relative to control
How it was run: as §1

[29] = target: Receptor-type tyrosine-protein kinase FLT3 (Homo sapiens) (UniProt P36888); assay: Residual activity at human Flt3 at 10 uM in presence of 10 uM ATP relative to control
Sequence of Receptor-type tyrosine-protein kinase FLT3 (Homo sapiens) (P36888 whole entry): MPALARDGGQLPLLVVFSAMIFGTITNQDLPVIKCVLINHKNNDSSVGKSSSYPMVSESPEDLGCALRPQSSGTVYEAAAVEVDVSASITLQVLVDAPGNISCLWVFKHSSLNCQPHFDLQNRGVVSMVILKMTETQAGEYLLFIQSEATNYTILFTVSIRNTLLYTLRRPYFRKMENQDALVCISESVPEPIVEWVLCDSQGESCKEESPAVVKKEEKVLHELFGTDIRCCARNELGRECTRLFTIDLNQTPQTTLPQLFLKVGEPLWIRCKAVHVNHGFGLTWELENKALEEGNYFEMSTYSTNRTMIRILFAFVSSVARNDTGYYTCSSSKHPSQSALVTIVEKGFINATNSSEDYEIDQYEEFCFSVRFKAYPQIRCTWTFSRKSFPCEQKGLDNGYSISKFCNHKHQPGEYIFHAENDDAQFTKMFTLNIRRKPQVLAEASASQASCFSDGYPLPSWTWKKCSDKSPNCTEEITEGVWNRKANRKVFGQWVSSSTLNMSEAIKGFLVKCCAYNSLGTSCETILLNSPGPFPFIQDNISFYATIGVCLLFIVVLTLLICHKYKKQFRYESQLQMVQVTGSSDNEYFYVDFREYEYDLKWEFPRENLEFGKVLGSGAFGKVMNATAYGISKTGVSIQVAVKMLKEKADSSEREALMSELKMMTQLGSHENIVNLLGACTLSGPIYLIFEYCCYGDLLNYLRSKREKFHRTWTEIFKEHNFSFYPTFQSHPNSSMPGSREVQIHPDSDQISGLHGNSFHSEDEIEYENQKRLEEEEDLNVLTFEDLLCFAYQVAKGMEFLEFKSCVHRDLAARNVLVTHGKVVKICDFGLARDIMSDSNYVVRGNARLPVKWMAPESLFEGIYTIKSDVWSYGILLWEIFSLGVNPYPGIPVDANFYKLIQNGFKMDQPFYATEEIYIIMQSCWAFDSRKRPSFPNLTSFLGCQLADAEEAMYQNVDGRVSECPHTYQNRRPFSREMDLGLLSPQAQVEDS
How it was run: as §2

[30] = target: Mitogen-activated protein kinase 8 (Homo sapiens) (UniProt P45983); assay: Residual activity at human JNK1alpha1 at 10 uM in presence of 10 uM ATP relative to control
How it was run: as §1

[31] = target: Protein kinase C gamma type (Homo sapiens) (UniProt P05129); assay: Residual activity at human PKCgamma at 10 uM in presence of 10 uM ATP relative to control
How it was run: as §1

IC50 (THP-1 [1]): 4.73 µM | Activity [2]: 91% | IC50 (THP-1 [3]): 0.4 µM | Activity [4]: 80% | Cmax [5]: 309 ng/mL | Activity [6]: 98% | Activity [7]: 117% | Activity [8]: 98% | AUC [9]: 4400 ng·h/mL | IC50 [10]: > 10 µM | Activity [11]: 103% | Activity [12]: 103% | Activity [13]: 72% | half-life [14]: 1 h | metabolised at 1 h [15]: 10% | Activity [16]: 93% | Activity [17]: 83% | Activity [18]: 104% | Activity [19]: 97% | Activity [20]: 84% | Activity [21]: 102% | Activity [22]: 94% | Activity [23]: 86% | Activity [24]: 90% | Activity [25]: 190% | metabolised at 1 h [26]: 16% | Activity [27]: 89% | Activity [28]: 77% | Activity (Rattus norvegicus): 90% | Activity [29]: 93% | Activity [30]: 97% | Activity [31]: 107%
SMILES: O=C1NC(=O)/C(=C/c2ccc(-c3ccc(F)cc3O)o2)S1
Activity (Mus musculus): 35%
